Many of the other results were omitted from the sample, so hits are more common in it than they were.
S1P4 antag – S1P4 receptor antagonists, primary screen, cell-based. Sphingosine 1-phosphate receptor 4 (Homo sapiens), O95977. S1P4-expressing cells, antagonist mode, reporter read-out. AID 1510, 2009. 0.26% of 220,000 active. inhibition, % at 4.98 µM; in the data active = inhibition above about 29%;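 also: 0% = wells stimulated with agonist and 100% = vehicle wells without agonist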
Mdm2 ligase inh – MDM2-luciferase reporter signal enhancers, primary screen, MDM2 E3 ligase inhibitor project, cell-based, luminescence, 1536-well. E3 ubiquitin-protein ligase Mdm2 (Homo sapiens), Q00987. cell-based MDM2 ubiquitination luciferase reporter, 2 h; 0 = plate control, 100 = twice control, blank-subtracted. signal enhancement, % at 5 µM. 0.11% of 210,000 active;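 active = signal enhancement of 30% or more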;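 also: luminescence tracks abundance of the self-degrading MDM2-luciferase fusion protein; higher signal means inhibition of MDM2 E3 ligase activity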
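System: stable MDM2–luciferase fusion reporter cells / Input: 2000 cells seeded into each well / Schedule: 4 h settle plus 2 h compound, 37 °C / Compound: single-point 5 µM / Buffer or medium: cells held in DMEM / Benchmarks: control and blank well means / Evaluation: percent signal gain over controls, blank-subtracted / Measured by: luciferase luminescence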
S1P4 ag – S1P4 receptor agonists, primary screen, cell-based; 0.35% of 220,000 active; S1P4-expressing cell line, agonist reporter assay; AID 1509, 2009; activation, % at 4.98 µM; in the data active = activation above about 11%;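 also: 0% = DMSO vehicle and 100% = reference agonist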
L major viab – Leishmania major promastigote growth inhibition, primary screen; AID 1063, 2008; Leishmania major promastigotes, resazurin fluorescence viability; inhibition, % at 10 µM; 9% of 200,000 active; in the data active = inhibition above about 50%;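 also: promastigotes grown with compound for 44 hours at 28 °C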
S1P3 antag – S1P3 receptor antagonists, primary screen, cell-based. CHO S1P3 NFAT-BLA reporter, FRET fluorescence, antagonist mode. inhibition, % at 4.98 µM. 0.27% of 170,000 active. AID 485, 2006;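 active = inhibition above the plate cutoff, the mean inhibition of test wells on that plate plus 3 SD, cut at about 28% in these data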;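 also: cells challenged with S1P at its EC80 of 0.8 µM; blue over green emission ratio from cleaved BLA substrate after 4 h stimulation; 0% = S1P-stimulated wells and 100% = unstimulated DMSO-only wells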
Target sequence (Q99500 whole entry, looked up): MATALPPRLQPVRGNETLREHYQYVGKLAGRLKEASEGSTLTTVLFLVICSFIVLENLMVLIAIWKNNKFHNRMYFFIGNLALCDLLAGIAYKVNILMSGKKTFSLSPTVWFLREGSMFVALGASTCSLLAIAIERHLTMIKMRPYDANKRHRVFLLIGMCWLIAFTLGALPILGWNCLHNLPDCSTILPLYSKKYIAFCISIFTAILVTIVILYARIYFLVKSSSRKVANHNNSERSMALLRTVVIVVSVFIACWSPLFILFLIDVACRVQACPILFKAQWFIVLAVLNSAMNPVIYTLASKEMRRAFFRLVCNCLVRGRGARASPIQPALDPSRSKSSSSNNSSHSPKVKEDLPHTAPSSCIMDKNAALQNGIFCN
* hit, by the source's call; / = no result given.

SMILES	S1P4 antag	Mdm2 ligase inh	S1P4 ag	L major viab	S1P3 antag
CC(=O)c1sc(NC(=O)C2(F)C(F)(F)C(F)(F)C(F)(F)C(F)(F)C2(F)F)nc1C	-2	3	0	-3	76*
CCOC(=O)N1CCN(C(=O)/C(=C/c2cccs2)NC(=O)c2cccs2)CC1	8	26	0	1	-13
c1ccc(COc2cccc(CN3CCN(c4ccccn4)CC3)c2)cc1	2	-6	1	79*	10
O=C(O)CCn1c(=O)c2ccccc2c2ccccc2c1=O	1	15	0	-5	2
CC(Cc1cccs1)NC(=O)Nc1ccc(F)cc1 (stereo unspecified)	-3	-3	1	-2	/
O=S(=O)(Oc1ccccc1N1CCCCC1)c1ccccc1	-10	-8	1	/	11
CCC(CC)C(=O)Nc1cc([N+](=O)[O-])ccc1Cl	-9	-14	-1	41	-5
C#CCCCCCCC#CCN(C)C	-2	0	1	-4	7
O=C(NCCCN1CCCC1=O)c1cc(-c2ccc3c(c2)OCO3)nc2ccccc12	-3	-8	0	7	-21
Cc1cccc2c(=O)cc(C)n(CC(N)=O)c12	-1	-6	-1	/	5
O=C(NNC(=S)Nc1ccc(Cl)c(Cl)c1)c1ccccn1	-9	-16	1	96*	10
O=S(=O)(c1ccc2ccccc2c1)N1CCN(C2CCN(Cc3ccccc3)CC2)CC1	2	-24	0	97*	/
CCOC(=O)c1c(N)n(-c2ccc(N)cc2)c2nc3ccccc3nc12	10	-2	0	1	9
Cc1ccc(S(=O)(=O)c2cc3c(=O)n4ccccc4nc3n(Cc3ccco3)c2=N)cc1C	7	/	-3	56*	32
CCn1c(C(=O)NCCCN2CCc3ccccc3C2)cc2sccc21	-9	-18	1	91*	-8
COc1ccc(C(=O)/C=C/c2ccccc2C(F)(F)F)cc1	7	1	2	54*	/
COC(=O)C1SCC2C(=O)N(Cc3ccc(Cl)c(Cl)c3)CC(=O)N21 (stereo unspecified)	-3	7	1	7	17
O=C(Nc1ccccc1)c1ccc(NC2CCCCC2)c(S(=O)(=O)N2CCOCC2)c1	-2	-15	-1	61*	/
CCC(C)(C)n1nnnc1C(c1ccc2ncccc2c1)N1CCN2CCCC2C1 (stereo unspecified)	8	7	0	70*	-10
COc1ccc(OCCn2c(=N)n(CCO)c3ccccc32)cc1	8	-8	-4	-1	16
CN1CCN(CCC(=O)N2c3ccccc3Sc3ccc(C(F)(F)F)cc32)CC1	3	-5	2	55*	/
Cc1nnc(-c2cnn(C)c2N)n1Cc1cccc(Cl)c1	6	/	1	-3	/
Cc1ccc(N2CCCn3c2nc2c3c(=O)n(CC(=O)OCc3ccccc3)c(=O)n2C)cc1C	/	/	/	/	-24
CC(=O)c1cccc2c(O)c(C3=Nc4ccccc4C3=O)[nH]c12	6	-57	-1	99*	/
Cc1ccccc1OCC(=O)NC(=S)Nc1ccc(N2CCOCC2)c(Cl)c1	-24	-6	2	-8	/
SMILES	S1P4 antag	Mdm2 ligase inh	S1P4 ag	L major viab	S1P3 antag
COc1ccc2cc3cc(C(=O)Nc4ccc5c(c4)OCCO5)oc3nc2c1	-5	-4	1	100*	19
COCC(C)n1c(C)cc(C(=O)CSc2nnnn2-c2ccc(O)cc2)c1C (stereo unspecified)	-13	-5	1	73*	4
Cc1c(C(=O)NCc2cccnc2)sc2nc(-c3ccccc3)cn12	/	/	/	/	8
CN=C1S/C(=C\c2ccc(N3CCOCC3)cc2C)C(=O)N1C	-3	6	0	37	1
C/C(=N\NC(=O)Cc1c[nH]c2ccccc12)c1ccc2ccccc2c1	0	1	1	55*	4
CC(=O)c1ccc(N2Cc3ccccc3C3(CCOCC3)C2=N)cc1	10	-10	0	0	-11
COc1cc2c(cc1OC)CN(Cc1cc(=O)oc3cc(C)c(Cl)cc13)CC2	-1	1	-1	60*	-1
CC(C)(C)n1nnnc1C(c1cccnc1)N(Cc1ccccc1)Cc1cccs1 (stereo unspecified)	-4	/	1	96*	/

Screens (PubChem)
